In PMC3684861 (European journal of nuclear medicine and molecular imaging, 2011):

Tests used:
[1] = test system: EMT6 and EMT6Ar1.0 tumour sections (Pgp); test: In vitro autoradiography on tumour sections; format: binding, mouse; settings: for binding in EMT6Ar1.0 tumours compared to EMT6 tumours: radiotracer alone, 30 min incubation, 10 μm tumour slices
How it was run: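 Frozen tumours from imaged mice were cut into 10 μm cryostat sections at −12°C, with 3 consecutive sections. Sections were thawed, preincubated in PBS, then incubated 30 min with ¹¹C-labelled Pgp radiotracer (about 20 MBq), alone or with unlabelled inhibitor (10 μM). They were washed in 20% (v/v) ethanol/PBS and distilled water, air-dried, exposed to a phosphor screen and scanned at 600 dpi.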

[2] = test system: EMT6 tumours; test: Static [18F]FDG PET, EMT6 tumours; format: in vivo, mouse; settings: 10 min static PET scan at 60 min after injection
How it was run: (§1)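 Female athymic NMRI-Foxn1^nu mice (6-8 weeks) had EMT6 and EMT6Ar1.0 cells (3-5 × 10⁵) injected subcutaneously into opposite upper flanks. At about 130 mm³ tumour size, mice (n=7) under isoflurane at about 37°C received [¹⁸F]FDG (6±3 MBq) i.v. A 10 min static microPET scan was taken at 60 min. Tumour ROIs were outlined manually, with SUV = (radioactivity/cm³ ÷ injected radioactivity) × body weight.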

[3] = test system: EMT6Ar1.0 tumours; test: Static [18F]FDG PET, EMT6Ar1.0 tumours; format: in vivo, mouse; settings: 10 min static PET scan at 60 min after injection
How it was run: as §1

[4] = test system: Pgp at the BBB (whole brain); test: Small-animal PET, whole brain as reference region for Pgp modulation at the BBB; format: in vivo, mouse; settings: for tumoural activity uptake relative to brain activity uptake: scan 1, before unlabelled tariquidar; for brain AUC0-60 in scan 2 relative to scan 1: whole brain, scan 2 at 2 h after unlabelled tariquidar 15 mg/kg i.v.
[5] = cited from earlier work
[6] = test system: Pgp at the BBB; settings: tariquidar dose 15 mg/kg; cited from earlier work
[7] = test system: EMT6 cells; test: In vitro cytotoxicity assay, EMT6 cells; format: cell-based, mouse; settings: tariquidar 0.01 to 10 μM, 48 h
How it was run: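 EMT6 cells were grown as monolayers in Waymouth's MB 752/1 with 2.4 mM L-glutamine, 15% heat-inactivated FBS and penicillin/streptomycin at 37°C, 5% CO₂. Cells were exposed to increasing test compound concentrations (0.01 to 10 μM) in their culture medium for 48 h. Survival was expressed relative to control cells.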

[8] = cited from earlier work; remark: listed apart in the source
[9] = test system: EMT6Ar1.0 cells; test: In vitro cytotoxicity assay, EMT6Ar1.0 cells; format: cell-based, mouse; settings: tariquidar ≥0.1 μM, 48 h, culture medium containing doxorubicin
How it was run: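 The Pgp-overexpressing line was derived from EMT6 cells by culture under increasing doxorubicin concentrations and kept at 37°C, 5% CO₂. Cells were exposed to increasing test compound concentrations (0.01 to 10 μM) in their own culture medium for 48 h. Survival was expressed relative to control cells.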

[10] = test system: EMT6 tumours; format: in vivo, mouse; settings: scan 2, 2 h after unlabelled tariquidar 15 mg/kg i.v.
[11] = test system: Pgp overexpressing EMT6Ar1.0 tumours; format: in vivo, mouse

binding in EMT6Ar1.0 tumours compared to EMT6 tumours [1]	Molecule	tumoural activity uptake relative to brain activity uptake [4]	brain AUC0-60 in scan 2 relative to scan 1 [4]	metabolism in vivo [5]	further results
1.3 times	COc1ccc(CCN([11CH3])CCC[C@](C#N)(c2ccc(OC)c(OC)c2)C(C)C)cc1OC [(R)-[^11C]verapamil, reference compound]				radiotracer binding after co-incubation ([1]; both tumours, co-incubation with unlabelled tariquidar, elacridar or verapamil (10 μM)): no significant reduction
	OC[C@H]1OC(O)[C@H]([18F])[C@@H](O)[C@@H]1O (some centres unmarked) [[^18F]FDG]				mean tumoural SUV±SD [2]: 1.86±0.49; mean tumoural SUV±SD [3]: 2.45±0.75
2.1 times	COc1cc2c(cc1OC)CN(CCc1ccc(NC(=O)c3cccc4c(=O)c5cccc(OC)c5[nH]c34)cc1)CC2 [[^11C]elacridar]	2 to 3 times	3.5±0.4 times	hardly metabolised	
	4-[^18F]fluoropaclitaxel [reference compound]			extensively metabolised	
	COc1cc2c(cc1OC)CN(CCc1ccc(NC(=O)c3cc(OC)c(OC)cc3NC(=O)c3cnc4ccccc4c3)cc1)CC2 [tariquidar, Tariquidar dimesylate]				inhibition of Pgp at the BBB [6]: complete inhibition; effect on cell survival [7]: no effect; terminal elimination half-life [8]: 26 h; cell survival rate [9]: < 5 % of control cells

Molecule	binding in EMT6Ar1.0 tumours compared to EMT6 tumours [1]	tumoural activity uptake relative to brain activity uptake [4]	brain AUC0-60 in scan 2 relative to scan 1 [4]	metabolism in vivo [5]	further results
COc1cc2c(cc1OC)CN(CCc1ccc(NC(=O)c3cc(OC)c(OC)cc3NC(=O)c3cnc4ccccc4c3)cc1)CC2 [[^11C]tariquidar]	4.3 times	2 to 3 times	2.4±0.3 times	hardly metabolised	mean AUC0-60±SD of tumour time-activity curve (SUV) [10]: 31.7 ± 7.9 min; higher retention in EMT6Ar1.0 tumours than in EMT6 tumours ([11]; PET, AUC0-60): 50%; mean AUC0-60±SD of tumour time-activity curve (SUV) ([11]; scan 2, 2 h after unlabelled tariquidar 15 mg/kg i.v., EMT6Ar1.0 tumours): 45.6 ± 4.8 min
